Test results: ChEMBL document CHEMBL2385035 (J Med Chem, 2013)
Activity calls are given as the source filed them. The calls are words filed in the database; no cut-off is given here.

Assays:
[1] = Half life in Sprague-Dawley rat intestine at 10 mg/kg, po; assay type: ADME, organism-based; set-up: dose 10 mg/kg, route oral
[2] = Apparent permeability in MDCK cells expressing MDR1 at 3 uM after 60 mins by LC-MS/MS analysis; assay type: ADME, cell-based, Canis lupus familiaris; settings: dog
Mus musculus [3] = experiment: In vivo inhibition of ASBT in C57BL/6J mouse assessed as increase in fecal bile acid excretion measured for 24 hrs; assay type: functional; settings: Feces
[4] = molecular target: T1, Ileal sodium/bile acid cotransporter (Rattus norvegicus, UniProt Q62633); experiment: Inhibition of rat ASBT expressed in HEK293 cells assessed as inhibition of [3H]-taurocholate uptake after 90 mins by scintillation counting analysis; assay type: cell-based
T1 sequence (Q62633 whole entry): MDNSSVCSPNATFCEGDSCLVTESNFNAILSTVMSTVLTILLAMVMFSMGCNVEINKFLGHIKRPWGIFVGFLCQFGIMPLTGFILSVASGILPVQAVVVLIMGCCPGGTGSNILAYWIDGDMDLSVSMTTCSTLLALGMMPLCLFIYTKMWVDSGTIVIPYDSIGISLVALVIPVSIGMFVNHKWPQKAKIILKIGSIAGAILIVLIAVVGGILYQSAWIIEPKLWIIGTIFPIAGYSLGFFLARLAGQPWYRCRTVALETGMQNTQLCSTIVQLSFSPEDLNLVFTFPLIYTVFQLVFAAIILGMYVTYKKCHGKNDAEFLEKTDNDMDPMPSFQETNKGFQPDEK

Rattus norvegicus [5] = experiment: Antidiabetic activity in Zucker diabetic fatty rat assessed as reduction in non-fasted plasma glucose level at 0.05 to 10 mg/kg, po bid for 2 weeks measured on day 14 relative to vehicle-treated control; assay type: functional; set-up: scale not given: the % may be the effect or the level left; settings: dose mg/kg 0.05-10
Method in brief: (§1)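 Male ZDF rats, 8 weeks old, dosed orally twice daily for 14 days in two separate studies. Day-14 tail-vein blood sampled for HbA1c and for plasma glucose (nonfasted), insulin and total GLP-1. Compared with vehicle-treated animals, significance at p < 0.05.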

Rattus norvegicus [6] = experiment: Antidiabetic activity in Zucker diabetic fatty rat assessed as reduction in blood HbA1c level at 0.05 to 10 mg/kg, po bid for 2 weeks measured on day 14 relative to vehicle-treated control; assay type: functional; set-up: scale not given: the % may be the effect or the level left; settings: dose mg/kg 0.05-10; method in brief: as §1
[7] = molecular target: T2, Ileal sodium/bile acid cotransporter (Homo sapiens, UniProt Q12908); experiment: Inhibition of human ASBT expressed in HEK293 cells assessed as inhibition of [3H]-taurocholate uptake after 90 mins by scintillation counting analysis; assay type: cell-based
T2 sequence (Q12908 whole entry): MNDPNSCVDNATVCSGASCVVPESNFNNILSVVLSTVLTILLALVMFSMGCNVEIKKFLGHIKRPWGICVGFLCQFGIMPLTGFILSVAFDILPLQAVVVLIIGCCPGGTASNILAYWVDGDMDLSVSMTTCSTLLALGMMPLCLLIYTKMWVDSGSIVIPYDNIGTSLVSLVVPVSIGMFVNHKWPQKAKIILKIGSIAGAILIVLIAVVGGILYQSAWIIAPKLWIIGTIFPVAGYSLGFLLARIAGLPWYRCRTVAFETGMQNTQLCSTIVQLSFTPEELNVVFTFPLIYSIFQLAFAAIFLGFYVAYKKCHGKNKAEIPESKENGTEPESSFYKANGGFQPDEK

[8] = molecular target: T3, Ileal sodium/bile acid cotransporter (Mus musculus, UniProt P70172); experiment: Inhibition of mouse ASBT expressed in HEK293 cells assessed as inhibition of [3H]-taurocholate uptake after 90 mins by scintillation counting analysis; assay type: cell-based
T3 sequence (P70172 whole entry): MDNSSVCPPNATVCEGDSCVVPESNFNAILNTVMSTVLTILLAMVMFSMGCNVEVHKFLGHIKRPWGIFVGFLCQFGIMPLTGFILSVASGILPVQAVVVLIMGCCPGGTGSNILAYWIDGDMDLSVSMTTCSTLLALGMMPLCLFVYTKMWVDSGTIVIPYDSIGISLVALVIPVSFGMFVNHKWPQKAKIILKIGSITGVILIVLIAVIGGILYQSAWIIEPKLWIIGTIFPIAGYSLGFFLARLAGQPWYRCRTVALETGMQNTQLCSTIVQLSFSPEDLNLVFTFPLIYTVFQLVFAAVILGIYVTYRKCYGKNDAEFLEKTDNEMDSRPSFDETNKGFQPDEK

[9] = Aqueous solubility of the compound; assay type: physicochemical; settings: buffer
[10] = Drug recovery in Sprague-Dawley rat feces at 10 mg/kg, po; assay type: ADME, organism-based; set-up: dose 10 mg/kg, route oral; settings: read-out: Drug recovery
Rattus norvegicus [11] = experiment: Antidiabetic activity in Zucker diabetic fatty rat assessed as increase in plasma insulin level at 0.05 to 10 mg/kg, po bid for 2 weeks measured on day 14 relative to vehicle-treated control; assay type: functional, organism-based; method in brief: as §1
Mus musculus [12] = experiment: In vivo inhibition of ASBT in C57BL/6J mouse assessed as increase in fecal bile acid excretion measured for 24 hrs relative to 264W94; assay type: functional, Feces; set-up: concentration or dose not given beside the values
[13] = Cmax in Sprague-Dawley rat portal vein blood at 10 mg/kg, po; assay type: ADME, organism-based; set-up: dose 10 mg/kg, route oral
Method in brief: (§2)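 Fed male SD rats given a single oral gavage dose of 10 mg/kg. Maximum parent drug concentration measured in portal vein blood and in systemic blood.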

[14] = Thermal stability of the compound; assay type: physicochemical
Rattus norvegicus [15] = experiment: Antidiabetic activity in Zucker diabetic fatty rat assessed as increase in fecal bile acid excretion at 0.05 to 10 mg/kg, po bid for 2 weeks measured for 24 hrs post last dose relative to vehicle-treated control; assay type: functional, Feces; settings: dose mg/kg 0.05-10
Rattus norvegicus [16] = experiment: Antidiabetic activity in Zucker diabetic fatty rat assessed as increase in total GLP-1 level at 0.05 to 10 mg/kg, po bid for 2 weeks measured on day 14 relative to vehicle-treated control; assay type: functional, organism-based; method in brief: as §1
[17] = Cmax in Sprague-Dawley rat systemic blood at 10 mg/kg, po; assay type: ADME, organism-based; set-up: dose 10 mg/kg, route oral; method in brief: as §2

SMILES	Papp at 1 h, 3 µM [2] [×10⁻⁶ cm/s]	IC50 [7] [nM]	Cmax [13] [ng/mL]	Cmax [17] [ng/mL]	other results
CCCC[C@]1(CC)CS(=O)(=O)c2cc(CNCC(=O)O)c(OC)cc2[C@@H](c2ccccc2)N1	2.7	4	27	1	half-life [1]: > 720 min; ED50 (Mus musculus [3]): 0.017 mg/kg; IC50 [4]: 0.2 nM; Activity (Rattus norvegicus [5]): >50%; Activity (Rattus norvegicus [6]): 1.3%; IC50 [8]: 0.3 nM; solubility [9]: ≥ 200 µg/mL; dose excreted [10]: 92%; Activity (Rattus norvegicus [11]): Active; Efficacy (Mus musculus [12]): 98%; Stability [14]: Unstable; fold change (FC) (Rattus norvegicus [15]): 7; Activity (Rattus norvegicus [16]): Active
CCCC[C@]1(CC)CS(=O)(=O)c2cc(CN[C@@H](CC(=O)O)C(=O)O)c(OC)cc2[C@@H](c2ccccc2)N1	0.6	–	93	1	–
CCCC[C@]1(CC)CS(=O)(=O)c2cc(CNC(=O)CP(=O)(O)O)c(OC)cc2[C@@H](c2ccccc2)N1	0.3	–	–	–	–
CCCC[C@]1(CC)CS(=O)(=O)c2cc(CCC(=O)NC(CC(=O)O)CC(=O)O)c(OC)cc2[C@@H](c2ccccc2)N1	–	> 3000	–	–	–
CCCC[C@]1(CC)CS(=O)(=O)c2cc(CNC(=O)CNC(CC(=O)O)CC(=O)O)c(OC)cc2[C@@H](c2ccccc2)N1	–	> 3000	–	–	–
CCCC[C@]1(CC)CS(=O)(=O)c2cc(OCP(=O)(O)O)c(OC)cc2[C@@H](c2ccccc2)N1	–	900	–	–	–
CCCC[C@]1(CC)CS(=O)(=O)c2cc(CN[C@H](CC(=O)O)C(=O)O)c(OC)cc2[C@@H](c2ccccc2)N1	0.7	–	11	1	ED50 (Mus musculus [3]): > 1 mg/kg; dose excreted [10]: 100%; Efficacy (Mus musculus [12]): 70%
CCCC[C@]1(CC)CS(=O)(=O)c2cc(CN[C@@H](CO)C(=O)O)c(OC)cc2[C@@H](c2ccccc2)N1	0.5	–	12	24	half-life [1]: 480 min; ED50 (Mus musculus [3]): 0.012 mg/kg; dose excreted [10]: 63%; Efficacy (Mus musculus [12]): 47%
CCCC[C@]1(CC)CS(=O)(=O)c2cc(C(=O)NCC(C)(C)C(=O)O)c(OC)cc2[C@@H](c2ccccc2)N1	4.3	–	–	–	–
CCCC[C@]1(CC)CS(=O)(=O)c2cc(CNCP(=O)(O)O)c(OC)cc2[C@@H](c2ccccc2)N1	–	> 3000	–	–	–
CCCC[C@]1(CC)CS(=O)(=O)c2cc(OCCCC(=O)O)c(OC)cc2[C@@H](c2ccccc2)N1	30.3	13	–	–	–
CCCC[C@]1(CC)CS(=O)(=O)c2cc(CCP(=O)(O)O)c(OC)cc2[C@@H](c2ccccc2)N1	1.2	–	–	–	–

Second part, led by results:

Papp at 1 h, 3 µM [2] [×10⁻⁶ cm/s]	IC50 [7] [nM]	Cmax [13] [ng/mL]	Cmax [17] [ng/mL]	SMILES	other results
1	–	224	1	CCCC[C@]1(CC)CS(=O)(=O)c2cc(CN(C)CC(=O)O)c(OC)cc2[C@@H](c2ccccc2)N1	–
1.9	–	122	26	CCCC[C@]1(CC)CS(=O)(=O)c2cc(CNC(=O)CS(=O)(=O)O)c(OC)cc2[C@@H](c2ccccc2)N1	–
0.4	–	132	38	CCCC[C@]1(CC)CS(=O)(=O)c2cc(C(=O)NCCS(=O)(=O)O)c(OC)cc2[C@@H](c2ccccc2)N1	–
38.3	–	–	–	CCCC[C@]1(CC)CS(=O)(=O)c2cc(CCC(=O)O)c(OC)cc2[C@@H](c2ccccc2)N1	–
0.8	–	–	–	CCCC[C@]1(CC)CS(=O)(=O)c2cc(CN(CCS(=O)(=O)O)CCS(=O)(=O)O)c(OC)cc2[C@@H](c2ccccc2)N1	–
–	367	–	–	CCCC[C@]1(CC)CS(=O)(=O)c2cc(CN(C)CCC(=O)O)c(OC)cc2[C@@H](c2ccccc2)N1	–
